Data: ChEMBL document CHEMBL1143936, “Role of benzimidazole (Bid) in the delta-opioid agonist pseudopeptide H-Dmt-Tic-NH-CH(2)-Bid (UFP-502)” (Bioorg Med Chem, 2008)

Legend:
[1] = target: T1, Delta-type opioid receptor (Mus musculus, UniProt P32300); assay: Antagonist activity at delta opioid receptor assessed as DPDPE-stimulated mouse vas deferens contraction; type: functional, tissue-based; settings: read-out: pA2 (converted)
How it was run: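 Mouse vas deferens in an organ bath with physiological salt buffer, pH 7.5, electrically stimulated. Antagonism was measured against the δ agonist DPDPE and expressed as pA2 from a Schild plot.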

Mu-type opioid receptor [2] = target: Mu-type opioid receptor (Rattus norvegicus, UniProt P33535); assay: Binding affinity to mu opioid receptor in Sprague-Dawley rat brain membrane; type: cell membranes
Chain of Mu-type opioid receptor (Rattus norvegicus, UniProt P33535) (P33535 whole entry): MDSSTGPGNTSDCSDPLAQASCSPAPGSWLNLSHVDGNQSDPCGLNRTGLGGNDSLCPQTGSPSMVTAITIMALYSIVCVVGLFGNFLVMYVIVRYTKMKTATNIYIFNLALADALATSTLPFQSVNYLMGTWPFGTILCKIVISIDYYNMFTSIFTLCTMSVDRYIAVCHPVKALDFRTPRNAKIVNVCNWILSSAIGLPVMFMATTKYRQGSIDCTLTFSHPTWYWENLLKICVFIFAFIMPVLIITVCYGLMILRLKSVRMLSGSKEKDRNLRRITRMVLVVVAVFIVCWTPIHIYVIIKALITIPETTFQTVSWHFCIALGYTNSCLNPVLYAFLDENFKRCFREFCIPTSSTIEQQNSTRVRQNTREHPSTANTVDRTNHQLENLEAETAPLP
How it was run: (§1)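 Competition binding at equilibrium (2.5 h, 23 °C) on brain P2 synaptosomal membranes from Sprague-Dawley rats. Membranes were preincubated to strip endogenous opioid peptides and stored at −80 °C in buffered 20% glycerol. Filtration used GFC filters pre-soaked in 0.1% polyethylenimine, washed three times with ice-cold buffered BSA. Five to eight doses were run in duplicate, 3–5 independent membrane preparations each. Ki by Cheng–Prusoff, mean ± SE.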

Rattus norvegicus [3] = organism: Rattus norvegicus; assay: Selectivity ratio of Sprague-Dawley rat mu opioid receptor to Sprague-Dawley rat delta opioid receptor
How it was run: (§2)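 Ratio of the Ki values for δ and μ sites, both from the same rat brain synaptosome competition binding assay (2.5 h, 23 °C; Cheng–Prusoff Ki).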

[4] = target: Delta-type opioid receptor (Rattus norvegicus, UniProt P33533); assay: Binding affinity to delta opioid receptor in Sprague-Dawley rat brain membrane; type: cell membranes; how it was run: as §1
Chain of Delta-type opioid receptor (Rattus norvegicus, UniProt P33533) (P33533 whole entry): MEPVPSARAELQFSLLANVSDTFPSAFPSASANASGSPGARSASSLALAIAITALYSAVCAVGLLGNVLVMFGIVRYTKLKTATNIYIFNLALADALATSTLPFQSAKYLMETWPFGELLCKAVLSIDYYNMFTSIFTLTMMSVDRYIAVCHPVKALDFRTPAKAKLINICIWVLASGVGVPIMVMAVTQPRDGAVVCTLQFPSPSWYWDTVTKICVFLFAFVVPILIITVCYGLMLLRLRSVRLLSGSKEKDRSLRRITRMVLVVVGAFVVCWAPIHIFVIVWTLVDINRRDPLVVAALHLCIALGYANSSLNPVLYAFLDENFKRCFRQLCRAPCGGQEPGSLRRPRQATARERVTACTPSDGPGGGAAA

Mu-type opioid receptor [5] = target: Mu-type opioid receptor (Cavia porcellus, UniProt P97266); assay: Agonist activity at mu opioid receptor assessed as inhibition of electrically-stimulated Hartley guinea pig contraction; type: functional, Hartely
Chain of Mu-type opioid receptor (Cavia porcellus, UniProt P97266) (P97266 whole entry): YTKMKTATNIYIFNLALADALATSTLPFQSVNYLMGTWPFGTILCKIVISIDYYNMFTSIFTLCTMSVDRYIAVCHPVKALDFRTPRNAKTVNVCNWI
How it was run: (§3)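 Isolated tissues in organ baths of balanced physiological salt buffer, pH 7.5. δ: single mouse vas deferens. μ: 2–3 cm myenteric plexus–longitudinal muscle strips from the small intestine of male Hartley guinea pigs. Read-out was inhibition of electrically evoked contraction; IC50 from dose–response curves, mean ± SE of separate assays. Internal standards were DPDPE (vas deferens) and PL-017 (ileum).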

[6] = target: T1, Delta-type opioid receptor; assay: Agonist activity at delta opioid receptor assessed as inhibition of electrically-stimulated mouse vas deferens contraction; type: functional, tissue-based; how it was run: as §3
Rattus norvegicus [7] = organism: Rattus norvegicus; assay: Selectivity ratio of rat delta opioid receptor to rat mu opioid receptor; how it was run: as §2

T1 sequence (P32300 whole entry): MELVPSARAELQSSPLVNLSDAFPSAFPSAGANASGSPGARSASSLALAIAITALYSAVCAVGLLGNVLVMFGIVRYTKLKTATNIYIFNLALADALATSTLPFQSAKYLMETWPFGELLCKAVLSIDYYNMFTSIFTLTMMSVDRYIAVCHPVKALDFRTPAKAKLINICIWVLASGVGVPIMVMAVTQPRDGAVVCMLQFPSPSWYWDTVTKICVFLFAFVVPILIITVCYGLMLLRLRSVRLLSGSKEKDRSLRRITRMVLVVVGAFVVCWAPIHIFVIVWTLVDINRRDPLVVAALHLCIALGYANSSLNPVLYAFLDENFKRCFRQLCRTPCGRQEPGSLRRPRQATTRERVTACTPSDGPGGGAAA

Structure (SMILES) | Kb [1] [nM] | Ki (Mu-type opioid receptor [2]) [nM] | Ratio Ki (Rattus norvegicus [3]) | Ki [4] [nM] | IC50 (Mu-type opioid receptor [5]) [nM] | IC50 [6] [nM] | Ratio Ki (Rattus norvegicus [7])
Cc1cc(O)cc(C)c1C[C@H](N)C(=O)N1Cc2ccccc2C[C@H]1C(=O)NCc1cc2ccccc2[nH]1 | 0.355 | 0.7 | 10.6 | 0.066 | 209 |  | 
Cc1cc(O)cc(C)c1C[C@H](N)C(=O)N1Cc2ccccc2C[C@H]1C(=O)NCc1nc2ccccc2s1 | 0.427 | 1.06 | 7.3 | 0.145 | 129 |  | 
Cc1cc(O)cc(C)c1C[C@H](N)C(=O)N1Cc2ccccc2C[C@H]1C(=O)NCc1nc2ccccc2[nH]1 |  |  |  |  | 35.5 | 0.94 | 
Cc1cc(O)cc(C)c1C[C@H](N)C(=O)N1Cc2ccccc2C[C@H]1C(=O)NCc1nc2ccccc2o1 | 0.38 | 1.42 | 5 | 0.283 | 170 |  | 
Cc1cc(O)cc(C)c1C[C@H](N)C(=O)N1Cc2ccccc2C[C@H]1C(=O)NCC1Cc2ccccc2C1 |  | 0.16 |  | 0.199 | 28.4 | 129 | 1.2
Cc1cc(O)cc(C)c1C[C@H](N)C(=O)N1Cc2ccccc2C[C@H]1C(=O)NCc1ncc[nH]1 |  | 1.18 | 10 | 0.114 | 113 | 3.63 | 
Cc1cc(O)cc(C)c1C[C@H](N)C(=O)N1Cc2ccccc2C[C@H]1C(=O)NCc1nc(-c2ccccc2)c[nH]1 | 0.398 | 6.74 | 15 | 0.443 | 154 |  | 
